A selection: hits, their analogues and other compounds. The true share with any hit is near 3.8%.
Xi reactivation: X-chromosome reactivation activator; activation, % at 7.58 µM; hit rate 0.055% among 360,000; XiGFP mouse fibroblasts, % GFP-positive cells imaging, 3 d; cells co-treated with 5-aza-dC sensitizer; scaled so ellipticine positive control = 100%;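 active = mean normalized replicate activation at least 10% and every replicate at or above 10%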;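 note: 0% = median of on-plate neutral control wells and 100% = ellipticine 6 µM median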
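Material: XiGFP fibroblasts, SV40-immortalized. Buffer or medium: DMEM plus 5-aza-dC sensitizer. Compound: single concentration per compound, delivered by pin transfer. Times: 3 days compound exposure. Controls: ellipticine 6 µM.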
FGF22 binding: binders of recombinant human FGF22 by thermal shift; Q9HCT0; SYPRO orange fluorescence; percent of sucrose octasulfate shift, DMSO zero; activity (Tm shift, normalised), % at 9.99 µM; hit rate 1.5% among 340,000; AID 651658;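 active = mean Tm shift, scaled 0 neutral to 100 positive control, at about 1.3% or above, every replicate too, limit read from the data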
Target sequence (Q9HCT0 whole entry, looked up): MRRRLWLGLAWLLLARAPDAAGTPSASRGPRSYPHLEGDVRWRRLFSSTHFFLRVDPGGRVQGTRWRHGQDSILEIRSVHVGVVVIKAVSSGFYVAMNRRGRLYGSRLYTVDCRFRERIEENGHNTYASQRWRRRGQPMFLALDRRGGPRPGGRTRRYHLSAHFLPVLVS
ARNT-TACC3 inh: disruptors of human ARNT/TACC3 interaction | Q9Y6A5 | AlphaScreen His-ARNT PAS-B/GST-TACC3 binding, luminescence; TACC3 fragment carries E629A point mutation | inhibition, % at 9.99 µM | hit rate 0.66% among 390,000;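 active = mean inhibition of replicates at least 50% and at least half of replicates each reaching 50%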;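 note: 0% = complete ARNT plus TACC3 wells and 100% = ARNT alone without TACC3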
SIRT5 block: inhibitors of human sirtuin-5 desuccinylase | Q9NXA8 | Purified SirT5, succinyl-peptide AMC, trypsin-coupled fluorescence | inhibition, % at 15 µM | hit rate 1.1% among 330,000 | AID 652115; in the data active = inhibition above about 15%
DENV2 CPE: DENV2-induced cell death inhibition | CPE inhibition, % at 9.99 µM | hit rate 1.7% among 350,000 | DENV2-infected cells, cytopathic effect rescue, plate reader; in the data active = CPE inhibition above about 20%, passing the limit was not always enough; tested in BHK-21 cells;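 note: 0% = median of neutral control wells and 100% = median of positive control wells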
FN deposit inh: fibronectin deposition inhibition. AH1F fibroblasts, Alexa488-fibronectin deposition fluorescence, overnight. inhibition, % at 12.6 µM. hit rate 0.086% among 350,000. AID 743247;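 active = mean inhibition across replicates of 30% or more, regardless of how many single replicates reach that level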;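 note: positive control wells lacked labelled fibronectin entirely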
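Measured by – fluorescence 485/525 nm · System – AH1F fibroblast monolayer, labelled fibronectin deposition · Amount – 10000 cells per well · Buffer or medium – serum-reduced DMEM (2% serum) · Doses – single dose, pinned · Also added – fluorescent fibronectin at 24 nM final · Schedule – 1 h cell attachment, overnight exposure to compound and label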
Active calls of the source: *; . = not tested or not shown; ! = a repeat was not active.

SMILES	Xi reactivation	FGF22 binding	ARNT-TACC3 inh	SIRT5 block	DENV2 CPE	FN deposit inh
C/C=C/c1ccc([C@H]2[C@@H](CO)N(CC3CCOCC3)C23CN(S(=O)(=O)CC)C3)cc1	0	-1	.	-5	27*	.
COc1ccc(NC(=O)Nc2ccc3c(c2)C(=O)N([C@H](C)CO)C[C@H](C)[C@H](CN(C)C(=O)NC(C)C)OCCCC[C@H](C)O3)cc1	0	-1	-7	-5	33*	2
C[C@@H]1CCCCO[C@H](CN(C)CC2CCCCC2)[C@H](C)CN([C@@H](C)CO)C(=O)c2cc(NS(=O)(=O)c3ccc(F)cc3)ccc2O1	0	0	0	14	-9	.
CC(=O)N1[C@H](CO)[C@@H](c2ccccc2)C12CN(C(=O)c1cnccn1)C2	0	0	.	2	-10	.
C[C@H]1CN([C@@H](C)CO)C(=O)c2cc(C#CC3(O)CCCC3)cnc2O[C@@H]1CN(C)Cc1ccncc1	0	0	-5	-9	10	.
S=C(Nc1ccc2nc(-c3ccccn3)c(-c3ccccn3)nc2c1)N1CCCCC1	.	.	70*	.	.	.
COc1ccc2c3c(n(C)c2c1)[C@H](CO)N(Cc1ccc(Cl)cc1)CC31CCN(CC2CC2)CC1	0	0	.	4	7	16
CC1CC(C)CN(C(=O)COC(=O)c2ccc(Cl)nc2)C1 (configuration not stated)	0	1	6	-3	1	-1
Cc1ccc(NC(=O)c2cccc(OCc3c(C)noc3C)c2)c(C)c1	.	.	27	.	.	19
CNC[C@H]1Oc2ccc(NC(=O)NC3CCCCC3)cc2C(=O)N([C@@H](C)CO)C[C@@H]1C	-1	0	-1	6	1	-7
CC[C@H](C)C(=O)O[C@H]1C[C@@H](C)C=C2C=C[C@H](C)[C@H](CC[C@@H]3C[C@@H](O)CC(=O)O3)[C@H]21	0	0	0	0	36*!	-9
O=C(COC(=O)Cn1cnc2ccccc21)Nc1cc2c(cc1Cl)C(=O)c1ccccc1C2=O	0	44*	-7	-4	-3	4
COc1ccc(NC(=O)N(C)C[C@H]2OCCCC[C@@H](C)Oc3ccc(NC(=O)Cc4ccccc4)cc3C(=O)N([C@H](C)CO)C[C@@H]2C)cc1	0	0	6	19*	0	.
CC#CC[N+](C)(C)CCCCCCCC	0	0	8	25*	1	-2
O=C(O)CSc1ncnc2scc(-c3ccccc3)c12	0	43	-5	-4	0	5
COc1ccc(/C=C2\Oc3cc(OCC(N)=O)ccc3C2=O)cc1OC	0	0	-13	-1	45*	6
O=C(C[C@@H]1CC[C@@H]2[C@H](COC[C@H](O)CN2S(=O)(=O)c2cccc(Cl)c2)O1)Nc1ccc(-c2ccccc2)cc1	0	0	12	12	-21	-2
Nc1ccc(Cc2ccc(N)c(C(=O)O)c2)cc1C(=O)O	.	0	.	45*	.	.
O=C(C[C@@H]1C[C@H]2c3cc(NC(=O)Cc4ccncc4)ccc3O[C@H]2[C@@H](CO)O1)NCCN1CCCCC1	0	0	-2	-1	35*	.
S=C(Nc1ccccc1)Nc1ccc2cn[nH]c2c1	0	0	-4	-6	-3	-7
Cn1nc(SCc2ccccc2)c(=O)[nH]c1=O	0	43*	.	.	-4	2
Cc1ccccc1-c1cnc2c(c1)C(=O)N([C@@H](C)CO)C[C@@H](C)[C@@H](CN(C)C(=O)c1ccncc1)O2	1	0	1	-3	-4	.
O=C(O)CCN=Cc1c(O)c2ccccc2oc1=O	1	43*	-33	5	.	-7
